Assays:
[1] = target: Aldo-keto reductase family 1 member B1 (Rattus norvegicus) (UniProt P07943); experiment: Compound was tested for its ability to inhibit crude aldose reductase obtained from rat lens at 100 uM concentration
Procedure, shortened: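 Crude enzyme prepared from rat lens. Reaction at pH 6.2 in 0.1 M phosphate buffer with 0.104 mM NADPH and 1.5 mM DL-glyceraldehyde as substrate. NADPH consumption followed at 340 nm against a blank lacking substrate. Percent inhibition from rate versus substrate-only control. IC50 from linear regression of log dose-response using at least three concentrations, three replicates each, for compounds exceeding 50% inhibition at 100 μM.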

[2] = target: Aldo-keto reductase family 1 member B1 (Rattus norvegicus, UniProt P07943); experiment: Compound was tested for its ability to inhibit crude aldose reductase obtained from rat lens

## COc1cc2nc(NCc3ccccc3)nc(O)c2cc1OC
[1]
  inhibition: 22.4%

## O=S(=O)(O)c1ccc(Nc2nc(O)c3ccccc3n2)cc1
[1]
  inhibition: 42.6%

## O=C(O)c1ccc(Nc2nc3ccccc3c(=O)[nH]2)cc1O
[2]
  IC50: 57 µM

## Oc1nc(Nc2ccccc2)nc2ccccc12
[1]
  inhibition: 5.9%

## Oc1nc(NCc2ccccc2)nc2ccccc12
[1]
  inhibition: 3.9%

## COc1cc2nc(Nc3ccc(C(=O)O)cc3)[nH]c(=O)c2cc1OC
[2]
  IC50: 34 µM

## Cc1nc2ccccc2c(=O)n1-c1ccc(C(=O)O)cc1
[2]
  IC50: 214 µM

## O=c1[nH]c(Nc2ccc(O)cc2)nc2ccccc12
[2]
  IC50: 75 µM

## O=C(O)c1ccc(Nc2nc3ccccc3c(=O)[nH]2)cc1
[2]
  IC50: 50 µM

## COc1cc2nc(Nc3ccccc3)nc(O)c2cc1OC
[1]
  inhibition: 17.4%

— ChEMBL document CHEMBL1123166, “Design and synthesis of 2-(arylamino)-4(3H)-quinazolinones as novel inhibitors of rat lens aldose reductase” (J Med Chem, 1986)
